# In the library only some 1.9% were active in any assay of this set; here they are far more common.
# M4 PAM = CHRM4 positive allosteric modulation; P08173; CHO-K1 hM4/Gqi5, Fluo-8 calcium fluorescence, ACh EC20; 0% = ACh EC20, 100% = maximal ACh; activation, % at 3 µM; 360,000 compounds, 0.4% hits; AID 624126;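 active means activation above its plate's cutoff, the mean activation of sample wells plus 3 SD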
# Target sequence (P08173 whole entry, looked up): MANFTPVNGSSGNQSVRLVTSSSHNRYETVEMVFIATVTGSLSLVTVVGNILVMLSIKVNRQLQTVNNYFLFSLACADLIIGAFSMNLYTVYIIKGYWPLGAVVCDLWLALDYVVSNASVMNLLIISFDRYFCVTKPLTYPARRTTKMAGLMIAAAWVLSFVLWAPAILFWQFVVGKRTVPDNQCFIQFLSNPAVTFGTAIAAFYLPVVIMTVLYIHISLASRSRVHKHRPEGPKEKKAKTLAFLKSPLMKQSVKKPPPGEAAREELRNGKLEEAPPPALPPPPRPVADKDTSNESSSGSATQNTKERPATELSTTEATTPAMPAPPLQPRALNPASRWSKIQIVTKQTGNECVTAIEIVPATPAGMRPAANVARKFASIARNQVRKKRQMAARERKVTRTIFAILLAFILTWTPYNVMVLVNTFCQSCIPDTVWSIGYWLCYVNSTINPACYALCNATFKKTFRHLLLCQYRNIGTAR
# M4 antag = antagonists of human muscarinic M4 receptor (CHRM4); CHO-hM4 cells, ACh EC80, Fluo-8 calcium fluorescence; inhibition, % at 3 µM; 360,000 compounds, 0.73% hits; AID 624125;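 active means inhibition above its plate's cutoff, the mean inhibition of sample wells plus 3 SD, cut at about 27% in these data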;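 further: 0% = acetylcholine EC80 with DMSO and 100% = DMSO without agonist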
# CHRM5 agonist = agonists of human muscarinic M5 receptor (CHRM5) | P08912 | CHO-K1 hM5 cells, Fluo-8 calcium fluorescence; 0% DMSO wells, 100% maximal acetylcholine response | activation, % at 3 µM | 360,000 compounds, 0.19% hits;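 active means activation above the run's mean over test compounds plus 3 SD, cut at about 23% in these data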;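 further: signal is peak over basal fluorescence ratio across the kinetic read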
# M5 antag = CHRM5 antagonism in calcium assay; CHO-hM5 cells, Fluo-8 calcium fluorescence, ACh EC80; 360,000 compounds, 0.59% hits; P08912; inhibition, % at 3 µM;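 active means inhibition above a per-plate cutoff, the mean of that plate's test compounds plus 3 SD, cut at about 27% in these data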;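 further: 0% = acetylcholine EC80 with DMSO and 100% = DMSO without agonist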
# M5 PAM = positive allosteric modulators of human muscarinic M5 receptor; activation, % at 3 µM; CHO-K1 hM5, Fluo-8 calcium, ACh EC20 PAM; 0% = ACh EC20, 100% = ACh EC100; AID 624038; 360,000 compounds, 0.3% hits; P08912;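 active means activation above the run cutoff, the mean activation of all test compounds plus 3 SD, cut at about 18% in these data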
#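 Assay system: CHO-K1 hM5 cells. Also added: acetylcholine at EC20 concentration, added after compound. Dosing: 3 µM, single dose. Times: compound preincubation 140 s before EC20 acetylcholine addition. Signal: Fluo-8 calcium fluorescence. Measure: % activation relative to EC20 and EC100 ACh responses. Repeats: singlicate, one well per test compound.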
# CHRM4 agonist = CHRM4 agonism in calcium assay; activation, % at 3 µM; CHO-K1 hM4/Gqi5, Fluo-8 calcium fluorescence; vehicle 0%, full acetylcholine response 100%; AID 624127; 360,000 compounds, 0.14% hits; P08173;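 active means activation above the run mean over all test wells plus 3 SD, cut at about 32% in these data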;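 further: peak over basal fluorescence ratio per well then scaled between controls; 0% = DMSO wells and 100% = acetylcholine at EC100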
# Starred values were filed as active, the others as inactive.
SMILES,M4 PAM,M4 antag,CHRM5 agonist,M5 antag,M5 PAM,CHRM4 agonist
O=C(O)CCn1cc(/C=C2\NC(=S)N(c3ccccc3)C2=O)c(-c2ccc(Br)cc2)n1,5,-1,0,9,5,0
O=C(O)C1C(c2ccccc2)C(C(=O)Oc2ccccc2)C1c1ccccc1 (centres undefined),-4,2,0,5,-2,0
Cc1ccc(/C=N/NC(=O)c2cccc(NC(=O)c3ccccc3Cl)c2)o1,-6,-1,1,3,-5,2
O=C(OCc1c(F)cccc1Cl)c1cnc(Cl)c(Cl)c1,-9,15,-5,9,-1,1
CN1CCN(C(=O)C2Cc3c(-c4ccc5c(c4)OCO5)ccnc3O2)CC1 (centres undefined),-6,-1,0,5,-3,1
CCOC(=O)c1ccc(NC(=S)N2CCC(O)CC2)cc1,2,-7,-3,11,0,1
CCN(CCCc1ccccc1)CCCc1ccccc1,-18,89*,-1,35*,-18,1
CSc1nsc(SC)c1C(=O)NC(=O)Nc1cccnc1,3,-3,4,-11,22*,0
Cn1cc(-c2coc3c(C(=O)NCc4cccc(Cl)c4)cccc23)cn1,-6,-7,4,8,-6,9
COc1ccc(OC)c(C(=O)CCCC(=O)c2cc(OC)ccc2OC)c1,-6,31*,-5,4,-5,2
Cc1cccc(C)c1C(=NCCN(C)C)c1ccccc1,-44,11,-18,48*,-31,3
CNC(=O)CC1C(=O)N(C)C(=S)N1NC(=O)c1ccccc1 (centres undefined),-5,1,5,9,1,3
COc1cc(-c2nc3ccccn3c2/N=C/c2ccccc2)ccc1O,-2,7,51*,3,-12,0
Cc1nn(-c2ccc(C(=O)O)cc2)c(N)c1-c1ccccc1,-3,-7,-4,4,-1,0
COc1ccc([N+](=O)[O-])cc1NC(=O)CCN1CCOCC1,-7,5,-4,7,0,0
CC1CN(C(=O)c2ccc(S(=O)(=O)Nc3cccc(C(F)(F)F)c3)cc2)CC(C)O1 (centres undefined),-2,-11,28*,3,-4,12
N#CCC(=O)Nc1ccc(C(=O)NNC(=S)NC2CC2)cc1,25*,-8,-3,-18,10,2
CCOC(=O)c1cnc(SCCc2ccccc2)nc1N,35*,2,-5,-7,3,-3
CC(=NNc1nc2ccccc2o1)c1cc2ccccc2cn1,0,33*,8,28*,-16,11
COCCN1C(=O)CSCC1(C)C(=O)NC(C)C (centres undefined),1,0,-1,9,-5,0
COc1ccc(CCNc2ncnc3sc(C)cc23)cc1OC,-11,27*,3,37*,-28,21
Cc1ccc(N2C(=O)N(CC(=O)Nc3ccccc3C)C(=O)C2C)cc1 (centres undefined),8,-16,2,-40,19*,3
O=S(=O)(c1ccc(Cl)nc1)N(Cc1ccccc1)Cc1ccccc1,-30,33*,-5,14,-11,-2
O=C(NCCCO)c1nnc(Cc2c(F)cccc2Cl)o1,29*,-8,6,-7,12,1
[O-][n+]1c2ccccc2[n+]([O-])c2cc(O)ccc21,2,-4,1,-3,-1,1
SMILES,M4 PAM,M4 antag,CHRM5 agonist,M5 antag,M5 PAM,CHRM4 agonist
CC1(C(=O)Nc2cccc3ccccc23)CC1(Br)Br (centres undefined),-45,16,-10,31*,-29,10
COc1cc(NC(=O)c2c(F)c(F)c(F)c(F)c2F)c(OC)cc1Cl,-20,36*,-8,2,-9,-3
CCOc1ccc(NC(=O)CN2C(=O)NC(C)(c3ccc(OC(F)F)cc3)C2=O)cc1 (centres undefined),-10,11,17,20,2,51*
COc1ccc(C2(CO)OC(CO)C(O)C2O)cc1 (centres undefined),1,-4,2,3,6,0
CCOc1ccc(NC(=O)Cn2nc(C(N)=O)c3ccccc3c2=O)cc1S(=O)(=O)N1CCCC1,23*,-17,-2,10,2,0
CCOC(=O)c1c(C)[nH]c(C(=O)OCc2csc(CC(=O)Nc3ccccc3C)n2)c1C,3,2,1,7,-9,5
O=C(COc1cccnc1[N+](=O)[O-])c1c[nH]c2ccccc12,14,34*,-1,-4,14,4
COc1cc(C=O)ccc1OCCCOc1ccccc1[N+](=O)[O-],-3,1,-1,8,-7,8
O=C(O)COc1ccc(/C=C2\SC(=Nc3ccccc3)N(c3ccccc3)C2=O)cc1,-8,30*,-1,4,-5,-1
Cc1ccc(N2CCCn3c2cc(C)c(C#N)c3=O)cc1C,9,-2,0,5,3,0
CCCCCCCC/C=C\CCCCCCCC(=O)NCCc1ccc(O)c(O)c1,1,11,3,-3,19*,0
c1ccc(C(c2ccccc2)c2noc(CN3CCN(C4CCCC4)CC3)n2)cc1,-21,30*,-11,11,-20,0
CC(=NNc1nc2ccccc2o1)c1ncccn1,-1,58*,6,51*,-20,6
C/C(=N\NC(=O)c1nn(C)cc1Cl)c1ccncc1,0,3,-1,-2,1,0
NC(=O)CC(NC(=O)Cc1cccc2ccccc12)c1ccc(NC2CC3CCC2C3)c([N+](=O)[O-])c1 (centres undefined),10,0,5,-7,19*,-1
O=C1NC[C@H](Cc2ccccc2)N(CC2CCN(CCCCc3ccccc3)CC2)C1=O,-8,14,2,10,-7,1
CCN(CC)C(=O)CSc1nc2ccccc2c(=O)n1-c1ccccc1OC,36*,-5,-1,-6,3,-2
CCOC(=O)C1CCN(c2ncnc3c2cnn3-c2ccc(Cl)cc2)CC1,4,-3,0,-14,19*,1
O=C(Cn1nnc(-c2ccc(CN3CCOCC3)cc2)n1)N(c1ccccc1)c1ccccc1,7,5,1,2,23*,1
CCOC(=O)c1c(NC(=S)NC(C)=O)sc(C)c1C,32*,-8,-4,-6,18*,1

# From PubChem
